According to article PMC2978023 (Journal of immunology (Baltimore, Md. : 1950), 2008):
Ends that are not written are not given here.

Assays:
αMβ2 on PMN = test: Soluble Alexa 488-labeled ligand binding to PMN, FACS; parameters: species or system human; details: clustering inhibitor, 1 h, 37 °C, mean ± SEM, n = 3
Procedure, shortened: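 Human PMNs were incubated for 1 h at 37°C in HBSS/Ca²⁺/Mg²⁺ with soluble Alexa 488-labelled Plg or Fg, with or without clustering inhibitors. After two buffer washes, bound ligand was read by FACS; mean ± SEM, n = 3.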

human PMNs = details: 16 h
αMβ2 = αMβ2 clustering on PMNs, fluorescence microscopy; assay type: cell-based, human; details: Plg 1 μM + inhibitor, 4 h, 37 °C; MβCD 5 mM, peptide 18 0.5 μM, H7 300 μM, BDM 20 mM, cytochalasin D 10 μM, calpain inhibitor III 10 μM
Procedure, shortened: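 Human PMNs were exposed to ligands (proteins 1 μM, peptides 100 μM) for 4 h at 37°C, or to 1 μM Plg together with clustering inhibitors at the final concentrations used in apoptosis assays. Cells were fixed in 4% paraformaldehyde and stained with anti-αM mAb OKMI plus Alexa 488 goat anti-mouse IgG. They were cytospun, mounted and imaged by fluorescence microscopy (×40/0.7 NA); PMNs came from four donors.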

PMN = details: cited from earlier work; for effect on PMN apoptosis: ref [6]–[9]
[1] = target: recombinant purified β2 subunit (Homo sapiens, UniProt P05107); test: Solid-phase binding to purified β2 subunit
recombinant purified β2 subunit, sequence (P05107 23-769): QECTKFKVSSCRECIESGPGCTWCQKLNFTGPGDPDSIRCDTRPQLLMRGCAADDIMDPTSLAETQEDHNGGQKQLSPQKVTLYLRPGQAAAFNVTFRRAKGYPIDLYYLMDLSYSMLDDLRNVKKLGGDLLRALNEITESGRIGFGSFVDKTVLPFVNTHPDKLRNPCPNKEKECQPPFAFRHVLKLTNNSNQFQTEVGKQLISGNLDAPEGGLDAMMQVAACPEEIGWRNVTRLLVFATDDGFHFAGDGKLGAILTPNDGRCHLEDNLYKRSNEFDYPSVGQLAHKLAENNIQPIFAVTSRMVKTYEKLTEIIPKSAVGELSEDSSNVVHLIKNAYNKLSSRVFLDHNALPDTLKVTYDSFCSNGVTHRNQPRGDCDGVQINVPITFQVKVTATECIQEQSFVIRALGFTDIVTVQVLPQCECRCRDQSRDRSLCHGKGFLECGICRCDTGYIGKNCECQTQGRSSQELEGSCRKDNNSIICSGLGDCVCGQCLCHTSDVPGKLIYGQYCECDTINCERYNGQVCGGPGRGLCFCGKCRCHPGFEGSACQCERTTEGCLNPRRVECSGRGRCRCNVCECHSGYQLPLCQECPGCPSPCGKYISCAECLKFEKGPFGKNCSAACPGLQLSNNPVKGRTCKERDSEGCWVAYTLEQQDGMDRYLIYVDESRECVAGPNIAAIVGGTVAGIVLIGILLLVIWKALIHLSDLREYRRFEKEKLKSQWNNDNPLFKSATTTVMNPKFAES
Procedure, shortened: (§1)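 Purified recombinant αMβ2, αM or β2 (from HEK293 lines) was coated overnight at 4°C in TBS with 10 mM n-octyl-β-D-glucopyranoside and postcoated with 0.5% PVP for 1 h at 37°C. Biotinylated Plg or Ang(1–4) (0–10 μM) was bound for 2 h at 37°C in the same buffer plus 1 mM CaCl₂/MgCl₂. Binding was detected with alkaline phosphatase–avidin and pNPP at A405. Kd came from a one-site binding fit.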

[2] = target: recombinant purified integrin αMβ2 (Homo sapiens, UniProt P05107+P11215); test: Solid-phase binding to purified αMβ2; details: data not shown; test format not stated
recombinant purified integrin αMβ2, sequence (P05107 23-769, other chains not shown): as the sequence (P05107 23-769) above
Procedure, shortened: as §1

## CC(=O)C(C)=NO [BDM, 2,3-butanedione 2-monoxime]
αMβ2 on PMN
  ligand binding, inhibitor, no ligand (background): 2.90 ± 0.5 MFI
Human PMNs; clustering inhibitor + Fg 1 μM, 37 °C, mean ± SEM, n = 5
  PMN early/late apoptosis (% annexin V+ cells), inhibitor + Fg: 98.7 ± 24%
Human PMNs; clustering inhibitor + P1 100 μM, 37 °C, mean ± SEM, n = 5
  PMN early/late apoptosis (% annexin V+ cells), inhibitor + P1: 85.4 ± 20%
Human PMNs; clustering inhibitor + P2-C 100 μM, 37 °C, mean ± SEM, n = 5
  PMN early/late apoptosis (% annexin V+ cells), inhibitor + P2-C: 97.8 ± 22%
Human PMNs; clustering inhibitor + Plg 1 μM, 37 °C, mean ± SEM, n = 5
  PMN early/late apoptosis (% annexin V+ cells), inhibitor + Plg: 99.2 ± 24%
αMβ2
  effect on Plg-dependent αMβ2 clustering: blocked or significantly reduced

## COc1cccc(-c2cc(=O)c3ccccc3o2)c1N [PD 98059]
Human PMNs; PMN with Plg, 37 °C
  effect on Plg-dependent PMN survival (in words): reduced Plg-dependent PMN survival, but to a lesser extent than the Akt inhibitor

## GM-CSF: agent that promotes PMN responsiveness
PMN
  effect on PMN apoptosis: delay PMN apoptosis

## IL-8: agent that promotes PMN responsiveness
PMN
  effect on PMN apoptosis: delay PMN apoptosis

## KIIPFNRLTIG [P2-C]
Human PMNs; 100 μM
  PMN early/late apoptosis (% annexin V+ cells), no inhibitor: 20.1 ± 4%
[1]
  Kd: 50 nM

## Ang([1]–[3]): angiostatin fragment which lacks kringle 4; Calbiochem
[2]
  recognition by αMβ2: is recognized by this integrin

## TNF-α
PMN
  effect on PMN death: promote PMN death
